Assay results as given in ChEMBL document CHEMBL3992564, “Design and synthesis of novel, potent and selective hypoxanthine analogs as adenosine A1 receptor antagonists and their biological evaluation” (Bioorg Med Chem, 2017).
pKi: −log10 of the molar value. In brackets after ≈: the same amount, converted by molar mass.

Columns and labels:
[1] = molecular target: T1, Adenosine receptor A1 (Homo sapiens, UniProt P30542); test: Displacement of [3H]DPCPX from human adenosine A1 receptor expressed in HEK293 cell membranes after 90 mins
T1 sequence (P30542 whole entry): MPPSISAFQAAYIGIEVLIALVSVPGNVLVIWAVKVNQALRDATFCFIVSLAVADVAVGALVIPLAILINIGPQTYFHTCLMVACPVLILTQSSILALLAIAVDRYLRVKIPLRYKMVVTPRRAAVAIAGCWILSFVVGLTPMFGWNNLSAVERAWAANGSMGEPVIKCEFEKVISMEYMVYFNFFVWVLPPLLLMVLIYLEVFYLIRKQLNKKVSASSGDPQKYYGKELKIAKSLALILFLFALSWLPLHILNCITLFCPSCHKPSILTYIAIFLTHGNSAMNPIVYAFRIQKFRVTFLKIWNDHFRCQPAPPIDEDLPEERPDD

[2] = molecular target: T1, Adenosine receptor A1; test: Antagonist activity at human adenosine A1 receptor expressed in HEK293 cells assessed as reduction in CPA-mediated inhibition of forskolin-stimulated cAMP level preincubated for 15 mins followed by CPA treatment for 15 mins and subsequent addition of forskolin measured after 30 mins by HTRF assay; assay type: functional, cell-based
[3] = molecular target: Adenosine receptor A2a (Homo sapiens, UniProt P29274); test: Displacement of [3H]ZM241385 from human adenosine A2A receptor expressed in HEK293 cell membranes after 90 mins
Sequence of Adenosine receptor A2a (P29274 whole entry): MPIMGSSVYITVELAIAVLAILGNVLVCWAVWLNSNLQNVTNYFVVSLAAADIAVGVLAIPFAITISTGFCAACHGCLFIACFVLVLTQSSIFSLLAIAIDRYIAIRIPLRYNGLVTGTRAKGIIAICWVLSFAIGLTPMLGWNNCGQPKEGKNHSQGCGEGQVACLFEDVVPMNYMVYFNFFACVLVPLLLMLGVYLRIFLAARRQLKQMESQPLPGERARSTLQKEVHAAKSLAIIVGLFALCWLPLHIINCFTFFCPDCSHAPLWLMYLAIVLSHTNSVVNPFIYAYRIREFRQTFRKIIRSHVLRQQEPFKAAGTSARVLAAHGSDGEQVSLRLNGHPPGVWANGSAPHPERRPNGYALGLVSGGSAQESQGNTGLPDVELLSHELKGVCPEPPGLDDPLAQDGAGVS
How it was run: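 Membranes from HEK-293 cells stably transfected with human receptor, pre-treated with adenosine deaminase. Radioligands: 1 nM [3H]DPCPX (A1), 1 nM [3H]ZM241385 (A2A), 1.6 nM [3H]MRS-1754 (A2B), 2 nM [3H]HEMADO (A3). Buffers: Tris pH 7.4 (A1, A2A, A3) or pH 6.5 (A2B), with ADA. Incubated 90 min at room temperature, then filtered. Nonspecific binding defined with 100 µM NECA. Ki from 8 concentrations run in triplicate.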

[4] = molecular target: T2, Adenosine receptor A2b (Homo sapiens, UniProt P29275); test: Antagonist activity at human adenosine A2B receptor expressed in HEK293 cells assessed as reduction in NECA-induced increase in cAMP level preincubated for 15 mins followed by NECA addition measured after 15 mins by HTRF assay; assay type: functional, cell-based
T2 sequence (P29275 whole entry): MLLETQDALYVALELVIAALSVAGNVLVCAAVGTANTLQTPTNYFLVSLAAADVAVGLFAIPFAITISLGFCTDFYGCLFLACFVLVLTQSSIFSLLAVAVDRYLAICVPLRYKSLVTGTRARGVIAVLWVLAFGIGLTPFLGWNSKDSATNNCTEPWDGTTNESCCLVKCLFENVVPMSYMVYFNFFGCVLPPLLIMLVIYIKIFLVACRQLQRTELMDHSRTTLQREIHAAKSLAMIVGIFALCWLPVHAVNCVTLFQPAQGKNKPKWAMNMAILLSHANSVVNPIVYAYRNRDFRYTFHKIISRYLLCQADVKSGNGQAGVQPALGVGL
How it was run: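 Overnight HEK-A1 or HEK-A2B cultures were treated with 1 U/mL ADA for 90 min at 37°C. Compound was added for 15 min, then agonist for 15 min (1 nM CPA for A1; 70 nM NECA for A2B) at room temperature in incomplete DMEM with ADA. Rolipram (20 µM) was included for A1 only. cAMP was read by HTRF.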

[5] = tested on: Liver; test: Metabolic stability in human liver microsomes assessed as metabolic rate measured after 30 mins in presence of NADPH; assay type: ADME, microsome; details: 0.5 h
[6] = Metabolic stability in rat liver microsomes assessed as parent compound remaining measured after 30 mins in presence of NADPH; assay type: ADME, microsome; details: read-out: Stability
[7] = Metabolic stability in human liver microsomes assessed as parent compound remaining measured after 30 mins in presence of NADPH; assay type: ADME, microsome; details: read-out: Stability
[8] = molecular target: T3, CYP1A2 (Homo sapiens, UniProt P05177); test: Inhibition of CYP1A2 (unknown origin) at 5 uM relative to control; assay type: ADME
T3 sequence (P05177 whole entry): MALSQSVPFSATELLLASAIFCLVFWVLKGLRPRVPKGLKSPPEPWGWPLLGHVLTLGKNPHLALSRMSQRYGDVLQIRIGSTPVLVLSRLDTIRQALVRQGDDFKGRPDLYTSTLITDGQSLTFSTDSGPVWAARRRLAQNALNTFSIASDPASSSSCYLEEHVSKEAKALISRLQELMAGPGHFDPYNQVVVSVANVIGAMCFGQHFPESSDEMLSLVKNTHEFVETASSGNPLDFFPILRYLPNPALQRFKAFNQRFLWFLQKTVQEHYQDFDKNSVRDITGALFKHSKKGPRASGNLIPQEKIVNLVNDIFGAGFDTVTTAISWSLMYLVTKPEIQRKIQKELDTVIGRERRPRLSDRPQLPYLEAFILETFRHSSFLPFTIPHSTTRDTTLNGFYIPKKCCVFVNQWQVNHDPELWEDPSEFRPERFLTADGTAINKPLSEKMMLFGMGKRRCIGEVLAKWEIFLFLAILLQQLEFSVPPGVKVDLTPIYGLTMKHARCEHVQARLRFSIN

[9] = molecular target: CYP2D6 (Homo sapiens, UniProt P10635); test: Inhibition of CYP2D6 (unknown origin) at 5 uM relative to control; assay type: ADME
Sequence of CYP2D6 (P10635 whole entry): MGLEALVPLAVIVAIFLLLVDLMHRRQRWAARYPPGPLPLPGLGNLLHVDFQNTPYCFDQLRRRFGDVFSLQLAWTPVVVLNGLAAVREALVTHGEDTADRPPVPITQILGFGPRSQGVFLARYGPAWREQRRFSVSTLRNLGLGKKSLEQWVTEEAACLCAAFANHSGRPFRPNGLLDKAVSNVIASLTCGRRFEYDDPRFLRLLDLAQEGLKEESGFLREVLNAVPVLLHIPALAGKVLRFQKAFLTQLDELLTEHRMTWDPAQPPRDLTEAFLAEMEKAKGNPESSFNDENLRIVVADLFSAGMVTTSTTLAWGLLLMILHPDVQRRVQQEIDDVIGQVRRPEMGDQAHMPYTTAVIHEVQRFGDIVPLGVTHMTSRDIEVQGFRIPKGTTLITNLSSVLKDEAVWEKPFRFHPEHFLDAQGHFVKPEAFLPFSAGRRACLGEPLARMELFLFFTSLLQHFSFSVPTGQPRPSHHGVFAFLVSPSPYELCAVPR

[10] = molecular target: CYP3A4 (Homo sapiens, UniProt P08684); test: Inhibition of CYP3A4 (unknown origin) at 5 uM relative to control; assay type: ADME
Sequence of CYP3A4 (P08684 whole entry): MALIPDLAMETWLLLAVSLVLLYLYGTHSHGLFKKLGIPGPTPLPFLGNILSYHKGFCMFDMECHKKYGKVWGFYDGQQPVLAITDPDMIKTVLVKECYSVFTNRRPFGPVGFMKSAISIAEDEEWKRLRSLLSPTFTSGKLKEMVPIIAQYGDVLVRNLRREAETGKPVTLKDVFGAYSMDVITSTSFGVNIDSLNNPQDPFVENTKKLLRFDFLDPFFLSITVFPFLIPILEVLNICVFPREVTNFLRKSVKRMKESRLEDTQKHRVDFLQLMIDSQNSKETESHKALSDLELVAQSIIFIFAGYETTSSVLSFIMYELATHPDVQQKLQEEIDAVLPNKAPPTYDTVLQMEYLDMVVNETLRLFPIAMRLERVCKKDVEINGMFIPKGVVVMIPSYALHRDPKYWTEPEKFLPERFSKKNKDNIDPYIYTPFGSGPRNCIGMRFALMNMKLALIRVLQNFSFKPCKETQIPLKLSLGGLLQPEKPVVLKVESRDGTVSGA

[11] = Protein binding in rat plasma at 5 uM; assay type: ADME, cell-free; details: read-out: PPB (converted)
[12] = Thermodynamic solubility of the compound in pH 2 solution; assay type: physicochemical; details: read-out: Therm_solubility
[13] = Thermodynamic solubility of the compound in pH 4 solution; assay type: physicochemical; details: read-out: Therm_solubility
[14] = Thermodynamic solubility of the compound in pH 7.4 solution; assay type: physicochemical; details: read-out: Therm_solubility
[15] = AUC (0 to t) in Wistar rat at 3 mg/kg, iv by LC-Ms/MS analysis; assay type: ADME, organism-based; details: in vivo
How it was run: (§1)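 Male Wistar rats (230 ± 15 g), fasted overnight with water available. IV dose of 3 mg/kg given by tail vein as a solution (0.6 mg/mL, 5 mL/kg). PO dose of 5 mg/kg given by gavage as a suspension. Blood was collected into K2EDTA at 0.008 (IV only) to 24 h and plasma was spun off. Samples were precipitated with acetonitrile and run on LC/MS/MS. Parameters came from non-compartmental analysis of individual animals, mean of n = 4.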

[16] = Volume of distribution at steady state in Wistar rat at 3 mg/kg, iv by LC-Ms/MS analysis; assay type: ADME, organism-based; details: in vivo, read-out: Vdss
How it was run: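 Male Wistar rats (230 ± 15 g), fasted overnight with water available. IV dosing at 3 mg/kg by tail vein as solution (0.6 mg/mL, 5 mL/kg). PO dosing at 5 mg/kg by oral gavage. Serial blood sampling into K2EDTA from 0.008 (IV only) to 24 h. Plasma precipitated with acetonitrile containing internal standard and analysed by LC/MS/MS. Non-compartmental parameters calculated per animal; values are means of n = 4.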

[17] = Clearance in Wistar rat at 3 mg/kg, iv by LC-Ms/MS analysis; assay type: ADME, organism-based; details: in vivo; how it was run: as §1
[18] = Elimination half life in Wistar rat at 3 mg/kg, iv by LC-Ms/MS analysis; assay type: ADME, organism-based; details: in vivo, read-out: beta t1/2 (converted); how it was run: as §1

pKi [1]	pKi [2]	pKi [3]	pKi [4]	Drug metabolism [5]	remaining at 0.5 h [6]	remaining at 0.5 h [7]	inhibition at 5 µM [8]	inhibition at 5 µM [9]	inhibition at 5 µM [10]	fraction unbound at 5 µM [11]	solubility thermodynamic [12]	solubility thermodynamic [13]	solubility thermodynamic [14]	AUC(0-t) [15]	Vd [16]	clearance [17]	half-life [18]	SMILES
7.64	7.89	< 5.00	< 5.00	0.05 nmol/min/mg	75%	82%	7%	10%	34%	0.01	77 µM (≈ 28.8 µg/mL)	23 µM (≈ 8.61 µg/mL)	17 µM (≈ 6.36 µg/mL)	10.2 µM·h	1.73 L/kg	13.6 mL/min/kg	124 min	CCCn1c(Oc2ccc(F)c(F)c2)nc2nc(C3CCCC3)[nH]c2c1=O
8.18	9.55	5.70	6.25	0.06 nmol/min/mg	78%	79%	0%	0%	0%	0.23	2150 µM (≈ 761 µg/mL)	43 µM (≈ 15.2 µg/mL)	38 µM (≈ 13.4 µg/mL)	2.7 µM·h	2 L/kg	55 mL/min/kg	30 min	CCCn1c(Oc2cccnc2C)nc2nc(C3CCCC3)[nH]c2c1=O
7.80	7.82	≤ 5.00	6.16 to 6.19	0.03 nmol/min/mg	82%	97%	0%	1%	5%	0.05	614 µM (≈ 216 µg/mL)	63 µM (≈ 22.2 µg/mL)	54 µM (≈ 19 µg/mL)	3.53 µM·h	1.2 L/kg	39.2 mL/min/kg	29.4 min	CCCn1c(-c2cccc(OC)c2)nc2nc(C3CCCC3)[nH]c2c1=O
